Experimental data taken from ChEMBL document CHEMBL3580662, “(R)-2-Phenylpyrrolidine Substituted Imidazopyridazines: A New Class of Potent and Selective Pan-TRK Inhibitors” (ACS Med Chem Lett, 2015).
One block for each compound: values may come before it.

What was measured:
[1] = Cytotoxicity against wild type mouse BA/F3 cells assessed as inhibition of cell proliferation after 48 hrs by luciferase reporter gene assay in presence of recombinant mouse IL3; format: functional, cell-based; conditions: BaF3, 48 h
How it was run: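 Parental wild-type Ba/F3 cells grown with IL-3; proliferation assay, IC50 in μM.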

[2] = target: Tyrosine-protein kinase JAK2 (Homo sapiens, UniProt O60674); experiment: Inhibition of Tel-fused JAK2 (unknown origin) expressed in mouse BA/F3 cells after 48 hrs by luciferase reporter gene assay in absence of recombinant mouse IL3; format: cell-based; conditions: baf3
Sequence of Tyrosine-protein kinase JAK2 (O60674 whole entry, looked up, the tested form may be a part): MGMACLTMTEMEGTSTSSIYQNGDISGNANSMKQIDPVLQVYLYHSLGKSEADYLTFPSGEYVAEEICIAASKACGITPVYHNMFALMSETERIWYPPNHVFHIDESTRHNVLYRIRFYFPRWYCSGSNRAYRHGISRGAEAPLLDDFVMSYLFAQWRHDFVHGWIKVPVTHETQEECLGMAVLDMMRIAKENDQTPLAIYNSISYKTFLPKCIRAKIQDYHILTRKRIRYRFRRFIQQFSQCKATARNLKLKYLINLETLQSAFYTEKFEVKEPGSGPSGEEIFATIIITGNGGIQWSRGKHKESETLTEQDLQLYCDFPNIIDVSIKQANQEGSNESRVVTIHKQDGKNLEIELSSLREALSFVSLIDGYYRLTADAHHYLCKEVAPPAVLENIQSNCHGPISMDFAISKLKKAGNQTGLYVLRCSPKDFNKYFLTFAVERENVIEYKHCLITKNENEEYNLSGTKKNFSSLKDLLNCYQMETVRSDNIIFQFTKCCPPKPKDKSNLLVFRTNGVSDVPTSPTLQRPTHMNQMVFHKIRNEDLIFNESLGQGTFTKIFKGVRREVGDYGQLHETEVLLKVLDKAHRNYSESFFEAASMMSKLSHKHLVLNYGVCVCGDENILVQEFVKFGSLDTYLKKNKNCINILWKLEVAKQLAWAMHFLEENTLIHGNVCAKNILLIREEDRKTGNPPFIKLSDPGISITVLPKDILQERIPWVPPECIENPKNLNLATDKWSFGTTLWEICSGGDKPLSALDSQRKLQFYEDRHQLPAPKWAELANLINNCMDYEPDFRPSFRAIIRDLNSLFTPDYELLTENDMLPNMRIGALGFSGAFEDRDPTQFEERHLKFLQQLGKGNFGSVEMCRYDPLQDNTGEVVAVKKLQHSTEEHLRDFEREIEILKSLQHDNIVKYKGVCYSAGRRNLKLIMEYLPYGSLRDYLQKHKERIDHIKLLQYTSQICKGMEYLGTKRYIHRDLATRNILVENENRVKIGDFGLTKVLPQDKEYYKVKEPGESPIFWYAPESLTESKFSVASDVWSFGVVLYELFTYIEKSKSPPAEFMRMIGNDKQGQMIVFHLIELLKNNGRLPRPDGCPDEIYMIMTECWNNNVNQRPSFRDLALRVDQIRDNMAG

[3] = Oral bioavailability in Sprague-Dawley rat at 10 mg/kg; format: ADME, organism-based; conditions: in vivo
How it was run: (§1)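 Male Sprague–Dawley rats dosed intravenously at 3 mg/kg and orally at 10 mg/kg, each as a solution in 75% PEG300/25% D5W. Plasma sampled for clearance, Vss, T1/2, oral AUC, Cmax and oral bioavailability F(%).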

[4] = Volume of distribution at steady state in Sprague-Dawley rat at 3 mg/kg, iv and 10 mg/kg, po; format: ADME, organism-based; conditions: in vivo, read-out: Vdss; how it was run: as §1
[5] = AUC in Sprague-Dawley rat at 10 mg/kg, po; format: ADME, organism-based; conditions: in vivo; how it was run: as §1
Rattus norvegicus [6] = experiment: Plasma clearance in Sprague-Dawley rat at 3 mg/kg, iv and 10 mg/kg, po relative to hepatic blood flow; format: ADME, organism-based; conditions: in vivo
[7] = Half life in Sprague-Dawley rat at 3 mg/kg, iv and 10 mg/kg, po; format: ADME, organism-based; conditions: in vivo; how it was run: as §1
[8] = Cmax in Sprague-Dawley rat at 10 mg/kg, po; format: ADME, organism-based; design: dose 10 mg/kg, route oral; conditions: in vivo; how it was run: as §1
[9] = Plasma clearance in Sprague-Dawley rat at 3 mg/kg, iv and 10 mg/kg, po; format: ADME, organism-based; how it was run: as §1
KM12 [10] = experiment: Antitumor activity against human KM12 cells xenografted in po dosed CRL RNU nude rat assessed as tumor growth inhibition administered as bid for 14 days; format: functional, organism-based
How it was run: (§2)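 Female CRL RNU nude rats transplanted with KM12 tumor tissue; dosing started 10 days postimplant, twice daily for 14 days at 6.25, 12.5, 25 or 50 mg/kg alongside vehicle. Efficacy read as tumor volume.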

[11] = Ratio of AUC in brain to AUC in plasma of Balb/C mouse at 20 mg/kg, po; format: ADME, organism-based; conditions: brain and plasma, read-out: Ratio AUC
[12] = Oral bioavailability in Wistar rat at 10 mg/kg; format: ADME, organism-based; conditions: in vivo
How it was run: (§3)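 Male Wistar rats given 3 mg/kg IV and 10 mg/kg PO, formulated as a solution in 75% PEG300/25% D5W. Plasma PK parameters derived: CL, Vss, T1/2, AUC and Cmax after oral dosing, and F(%).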

[13] = Plasma clearance in Wistar rat at 3 mg/kg, iv and 10 mg/kg, po; format: ADME, organism-based; how it was run: as §3
[14] = Half life in Wistar rat at 3 mg/kg, iv and 10 mg/kg, po; format: ADME, organism-based; conditions: in vivo; how it was run: as §3
[15] = AUC in Wistar rat at 10 mg/kg, po; format: ADME, organism-based; conditions: in vivo; how it was run: as §3
[16] = Volume of distribution at steady state in Wistar rat at 3 mg/kg, iv and 10 mg/kg, po; format: ADME, organism-based; conditions: in vivo, read-out: Vdss; how it was run: as §3
[17] = Cmax in Wistar rat at 10 mg/kg, po; format: ADME, organism-based; design: dose 10 mg/kg, route oral; conditions: in vivo; how it was run: as §3
Rattus norvegicus [18] = experiment: Toxicity in CRL RNU nude rat xenografted with human KM12 cells assessed as increase in body weight at 25 to 50 mg/kg, po bid administered for 14 days measured on day 14 post last dose; format: organism-based; conditions: in vivo, 336 h
[19] = Ratio of Cmax in brain to Cmax in plasma of Balb/C mouse at 20 mg/kg, po; format: ADME, organism-based; conditions: brain and plasma, read-out: BPR
KM12 [20] = experiment: Antitumor activity against human KM12 cells xenografted in CRL RNU nude rat assessed as induction of tumor regression at 50 mg/kg, po bid administered for 14 days relative to vehicle-treated control; format: functional; how it was run: as §2
Rattus norvegicus [21] = experiment: Plasma clearance in Wistar rat at 3 mg/kg, iv and 10 mg/kg, po relative to hepatic blood flow; format: ADME, organism-based; conditions: in vivo
[22] = target: BDNF/NT-3 growth factors receptor (Homo sapiens, UniProt Q16620); experiment: Inhibition of TRKB (unknown origin) by scintillation proximity assay
Sequence of BDNF/NT-3 growth factors receptor (Q16620 whole entry): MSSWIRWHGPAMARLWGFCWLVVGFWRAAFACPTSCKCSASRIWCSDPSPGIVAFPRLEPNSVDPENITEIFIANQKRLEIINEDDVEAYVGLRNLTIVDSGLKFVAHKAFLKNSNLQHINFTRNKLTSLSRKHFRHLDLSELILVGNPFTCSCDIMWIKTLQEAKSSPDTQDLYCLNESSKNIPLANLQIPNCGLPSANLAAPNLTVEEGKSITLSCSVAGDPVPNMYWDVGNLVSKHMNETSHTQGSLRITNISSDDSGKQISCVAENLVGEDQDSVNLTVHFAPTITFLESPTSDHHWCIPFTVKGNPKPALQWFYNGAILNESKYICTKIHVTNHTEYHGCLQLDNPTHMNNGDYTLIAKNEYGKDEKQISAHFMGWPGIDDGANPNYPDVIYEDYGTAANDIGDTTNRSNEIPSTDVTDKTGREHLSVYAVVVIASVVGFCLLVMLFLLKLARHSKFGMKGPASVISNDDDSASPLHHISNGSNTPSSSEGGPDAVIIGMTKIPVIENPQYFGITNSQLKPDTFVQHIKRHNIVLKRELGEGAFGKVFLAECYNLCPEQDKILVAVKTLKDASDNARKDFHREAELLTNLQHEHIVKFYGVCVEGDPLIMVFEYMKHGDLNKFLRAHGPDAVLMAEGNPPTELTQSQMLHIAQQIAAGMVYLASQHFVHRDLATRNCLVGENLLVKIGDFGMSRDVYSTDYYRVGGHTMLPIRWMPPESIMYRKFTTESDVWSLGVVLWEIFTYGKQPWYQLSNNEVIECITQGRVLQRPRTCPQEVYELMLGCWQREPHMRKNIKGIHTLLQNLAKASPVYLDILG
How it was run: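 TRKB biochemical inhibition measured by scintillation proximity assay; IC50 reported.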

SMILES: N#Cc1ccc(-c2cnc3ccc(N4CCCCC4c4cccc(F)c4)nn23)cc1 (racemic)
IC50 [1]: > 10 µM

SMILES: N#Cc1ccc(-c2cnc3ccc(N4CCCC4c4cccc(F)c4)nn23)cc1 (racemic)
IC50 [1]: > 10 µM

IC50 [2]: 6.7 µM
SMILES: Fc1cccc([C@H]2CCCN2c2ccc3ncc(-c4ccccn4)n3n2)c1
IC50 [1]: > 10 µM

SMILES: N#Cc1ccc(-c2cnc3ccc(N4CCC[C@@H]4c4cccc(F)c4)nn23)cc1
IC50 [1]: > 10 µM

bioavailability [3]: 10% | Vd [4]: 2.3 L/kg | AUC [5]: 0.659 µM·h | CL (Rattus norvegicus [6]): 100% | half-life [7]: 49.8 min | Cmax [8]: 110 nM | clearance [9]: 56.9 mL/min/kg
SMILES: OC1CCN(c2cccc(-c3cnc4ccc(N5CCC[C@@H]5c5cccc(F)c5)nn34)n2)CC1
IC50 [1]: > 10 µM

SMILES: N#Cc1cccc(-c2cnc3ccc(NCc4ccccc4)nn23)c1
IC50 [1]: > 10 µM

SMILES: COc1ccccc1CNc1ccc2ncc(-c3ccc(C#N)cc3)n2n1
IC50 [1]: 1.01 µM

SMILES: CN(Cc1ccccc1)c1ccc2ncc(-c3ccc(C#N)cc3)n2n1
IC50 [1]: 5.89 µM

SMILES: N#Cc1ccc(-c2cnc3ccc(N4CCOCC4c4cccc(F)c4)nn23)cc1 (racemic)
IC50 [1]: > 10 µM

SMILES: NS(=O)(=O)c1ccc(-c2cnc3ccc(NCc4cccc(F)c4)nn23)cc1
IC50 [1]: 2.53 µM

SMILES: OCc1ccc(-c2cnc3ccc(NCc4cccc(F)c4)nn23)cc1
IC50 [1]: 1.92 µM

SMILES: O=C(Nc1ccc(-c2cnc3ccc(NCc4cccc(F)c4)nn23)cc1)C1CCOCC1
IC50 [1]: 3 µM

SMILES: N#Cc1ccc(-c2cnc3ccc(NCc4cccc(F)c4)nn23)cc1
IC50 [1]: 3.92 µM

Kp [11]: 0.2 | bioavailability [12]: 27% | clearance [13]: 45.2 mL/min/kg | half-life [14]: 96 min | AUC [15]: 1.88 µM·h | Vd [16]: 4.9 L/kg | Cmax [17]: 215 nM | IC50 [2]: 5.6 µM | Kp [19]: 0.2 | CL (Rattus norvegicus [21]): 82%
SMILES: OC1CCN(c2cc(-c3cnc4ccc(N5CCC[C@@H]5c5cccc(F)c5)nn34)ccn2)CC1
TGI (KM12 [10]): Dose-dependent effect | Activity (Rattus norvegicus [18]): Toxic | Activity (KM12 [20]): 20% | IC50 [1]: 5.91 µM

IC50 [22]: 0.083 µM | IC50 [2]: 4.7 µM
SMILES: N#Cc1ccc(-c2cnc3ccc(NCc4ccccc4)nn23)cc1
IC50 [1]: 7.13 µM

bioavailability [3]: 26% | Kp [11]: 0.8 | Vd [4]: 2.4 L/kg | AUC [5]: 1.9 µM·h | CL (Rattus norvegicus [6]): 82% | half-life [7]: 54 min | Cmax [8]: 250 nM | clearance [9]: 45.5 mL/min/kg | IC50 [2]: 2.7 µM | Kp [19]: 0.8
SMILES: O=C(O)CN1CCN(c2cc(-c3cnc4ccc(N5CCC[C@@H]5c5cccc(F)c5)nn34)ccn2)CC1
IC50 [1]: 4.79 µM

SMILES: N#Cc1ccc(-c2cnc3ccc(N4CCC[C@H]4c4cccc(F)c4)nn23)cc1
IC50 [1]: 9.23 µM
